ChEMBL document CHEMBL1152304, “Alteration of the bis-tetrahydrofuran core stereochemistries in asimicin can affect the cytotoxicity” (J Med Chem, 2008)

Experiments:
L1210 [1] = assay: Cytotoxicity against mouse L1210 cells at 0.3 ug by disk diffusion assay; assay type: functional
Procedure, shortened: (§1)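 15 µL of sample dried overnight on 6.5 mm filter disk. Disk placed near edge of 60 mm dish of cells plated in soft agar, incubated 7-10 days. Zone of inhibition measured from disk edge to start of normal-sized colony formation, disk diameter taken as 200 units. Overly toxic samples diluted 1:4 or 1:10 and retested.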

[2] = Cytotoxicity against human CFU-GM cells at 30 ug by disk diffusion assay; assay type: functional; procedure, shortened: as §1
[3] = Cytotoxicity against human H125M cells at 30 ug by disk diffusion assay; assay type: functional; procedure, shortened: as §1
L1210 [4] = assay: Cytotoxicity against mouse L1210 cells at 30 ug by disk diffusion assay; assay type: functional; procedure, shortened: as §1
[5] = Cytotoxicity against human CFU-GM cells at 3 ug by disk diffusion assay; assay type: functional; procedure, shortened: as §1
MC-38 [6] = assay: Cytotoxicity against mouse Colon 38 cells at 0.3 ug by disk diffusion assay; assay type: functional; procedure, shortened: as §1
[7] = Cytotoxicity against human CFU-GM cells at 0.3 ug by disk diffusion assay; assay type: functional; procedure, shortened: as §1
L1210 [8] = assay: Cytotoxicity against mouse L1210 cells at 3 ug by disk diffusion assay; assay type: functional; procedure, shortened: as §1
[9] = Inhibition of bovine heart mitochondrial complex1 activity; parameters: species or system Bos taurus
Procedure, shortened: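 Bovine heart submitochondrial particles, 15 µg/mL, in 0.25 M sucrose, 1 mM MgCl2, 50 mM phosphate pH 7.5. Inhibitor added at various concentrations and equilibrated 5 min. Reaction started with 150 µM NADH and followed spectrophotometrically at 340 nm. IC50 derived.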

HCT-116 [10] = assay: Cytotoxicity against human HCT116 cells at 30 ug by disk diffusion assay; assay type: functional; procedure, shortened: as §1
MC-38 [11] = assay: Cytotoxicity against mouse Colon 38 cells at 3 ug by disk diffusion assay; assay type: functional; procedure, shortened: as §1
MC-38 [12] = assay: Cytotoxicity against mouse Colon 38 cells at 30 ug by disk diffusion assay; assay type: functional; procedure, shortened: as §1
CCRF-CEM [13] = assay: Cytotoxicity against human CEM cells at 30 ug by disk diffusion assay; assay type: functional; procedure, shortened: as §1
HCT-116 [14] = assay: Cytotoxicity against human HCT116 cells at 15 ug by disk diffusion assay; assay type: functional; procedure, shortened: as §1
L1210 [15] = assay: Cytotoxicity against mouse L1210 cells at 3.75 ug by disk diffusion assay; assay type: functional; procedure, shortened: as §1
L1210 [16] = assay: Cytotoxicity against mouse L1210 cells at 0.94 ug by disk diffusion assay; assay type: functional; procedure, shortened: as §1
[17] = Cytotoxicity against human CFU-GM cells at 3.75 ug by disk diffusion assay; assay type: functional; procedure, shortened: as §1
[18] = Cytotoxicity against human H125M cells at 15 ug by disk diffusion assay; assay type: functional; procedure, shortened: as §1
MC-38 [19] = assay: Cytotoxicity against mouse Colon 38 cells at 0.94 ug by disk diffusion assay; assay type: functional; procedure, shortened: as §1
CCRF-CEM [20] = assay: Cytotoxicity against human CEM cells at 15 ug by disk diffusion assay; assay type: functional; procedure, shortened: as §1
L1210 [21] = assay: Cytotoxicity against mouse L1210 cells at 60 ug by disk diffusion assay; assay type: functional; procedure, shortened: as §1
[22] = Cytotoxicity against human CFU-GM cells at 0.94 ug by disk diffusion assay; assay type: functional; procedure, shortened: as §1
L1210 [23] = assay: Cytotoxicity against mouse L1210 cells at 15 ug by disk diffusion assay; assay type: functional; procedure, shortened: as §1
[24] = Cytotoxicity against human CFU-GM cells at 15 ug by disk diffusion assay; assay type: functional; procedure, shortened: as §1
MC-38 [25] = assay: Cytotoxicity against mouse Colon 38 cells at 15 ug by disk diffusion assay; assay type: functional; procedure, shortened: as §1
MC-38 [26] = assay: Cytotoxicity against mouse Colon 38 cells at 3.75 ug by disk diffusion assay; assay type: functional; procedure, shortened: as §1
[27] = Cytotoxicity against human CFU-GM cells at 60 ug by disk diffusion assay; assay type: functional; procedure, shortened: as §1
MC-38 [28] = assay: Cytotoxicity against mouse Colon 38 cells at 60 ug by disk diffusion assay; assay type: functional; procedure, shortened: as §1
HCT-116 [29] = assay: Cytotoxicity against human HCT116 cells; assay type: functional, cell-based
[30] = Cytotoxicity against human H125M cells at 60 ug by disk diffusion assay; assay type: functional; procedure, shortened: as §1

SMILES | IC50 [9] | inhibition zone (IZ) (HCT-116 [14]) | inhibition zone (IZ) (L1210 [15]) | inhibition zone (IZ) (L1210 [16]) | inhibition zone (IZ) [17] | inhibition zone (IZ) [18] | inhibition zone (IZ) (MC-38 [19]) | inhibition zone (IZ) (CCRF-CEM [20]) | inhibition zone (IZ) (L1210 [21]) | inhibition zone (IZ) [22] | inhibition zone (IZ) (L1210 [23]) | inhibition zone (IZ) [24] | inhibition zone (IZ) (MC-38 [25]) | inhibition zone (IZ) (MC-38 [26]) | inhibition zone (IZ) [27] | inhibition zone (IZ) (MC-38 [28]) | IC50 (HCT-116 [29]) | further results
CCCCCCCCCC[C@@H](O)[C@H]1CC[C@@H]([C@@H]2CC[C@@H]([C@H](O)CCCCCCCCCC[C@@H](O)CC3=C[C@H](C)OC3=O)O2)O1 | 2 nM |  |  |  |  |  |  |  |  |  |  |  |  |  |  |  |  | inhibition zone (IZ) (L1210 [1]): 100 Zone units; inhibition zone (IZ) [2]: 650 Zone units; inhibition zone (IZ) [3]: 500 Zone units; inhibition zone (IZ) (L1210 [4]): 300 Zone units; inhibition zone (IZ) [5]: 550 Zone units; inhibition zone (IZ) (MC-38 [6]): 450 Zone units; inhibition zone (IZ) [7]: 450 Zone units; inhibition zone (IZ) (L1210 [8]): 200 Zone units; inhibition zone (IZ) (HCT-116 [10]): 500 Zone units; inhibition zone (IZ) (MC-38 [11]): 700 Zone units; inhibition zone (IZ) (MC-38 [12]): 850 Zone units; inhibition zone (IZ) (CCRF-CEM [13]): 200 Zone units
CCCCCCC[C@H](O)CC[C@H](O)[C@H]1CC[C@H]([C@H]2CC[C@H]([C@@H](O)CCCCCCCCCC[C@@H](O)CC3=C[C@H](C)OC3=O)O2)O1 |  | 600 Zone units | 400 Zone units | 100 Zone units | 450 Zone units | 550 Zone units | 750 Zone units | 150 Zone units | 600 Zone units | 450 Zone units | 300 Zone units | 300 Zone units | 900 Zone units | 850 Zone units | 750 Zone units | >1000 Zone units |  | 
CCCCCCC[C@H](O)CC[C@H](O)[C@H]1CC[C@H]([C@H]2CC[C@H]([C@H](O)CCCCCCCCCC[C@@H](O)CC3=C[C@H](C)OC3=O)O2)O1 |  | 600 Zone units | 350 Zone units | 150 Zone units | 550 Zone units | 100 Zone units | 600 Zone units | 0 Zone units | 700 Zone units | 500 Zone units | 250 Zone units | 400 Zone units | 950 Zone units | 750 Zone units | 700 Zone units | 900 Zone units |  | 
C[C@H]1C=C(C[C@H](O)CCCCCCCCCC[C@@H](O)[C@H]2CC[C@H]([C@H]3CC[C@H]([C@H](O)CCCCCCCCCCO)O3)O2)C(=O)O1 |  |  |  |  |  |  |  |  |  |  |  |  |  |  |  |  |  | inhibition zone (IZ) (L1210 [1]): 50 Zone units; inhibition zone (IZ) [2]: 650 Zone units; inhibition zone (IZ) [3]: 500 Zone units; inhibition zone (IZ) (L1210 [4]): 200 Zone units; inhibition zone (IZ) [5]: 550 Zone units; inhibition zone (IZ) (MC-38 [6]): 450 Zone units; inhibition zone (IZ) [7]: 450 Zone units; inhibition zone (IZ) (L1210 [8]): 100 Zone units; inhibition zone (IZ) (HCT-116 [10]): 600 Zone units; inhibition zone (IZ) (MC-38 [11]): 600 Zone units; inhibition zone (IZ) (MC-38 [12]): 800 Zone units; inhibition zone (IZ) (CCRF-CEM [13]): 150 Zone units
CCCCCCCCCC[C@H](O)[C@H]1CC[C@@H]([C@@H]2CC[C@H]([C@@H](O)CCCCCCCCCC[C@@H](O)CC3=C[C@H](C)OC3=O)O2)O1 | 5 nM | 550 Zone units | 250 Zone units | 100 Zone units | 600 Zone units | 400 Zone units | 700 Zone units | 0 Zone units | 650 Zone units | 550 Zone units | 200 Zone units | 250 Zone units | 900 Zone units | 800 Zone units | 700 Zone units | 800 Zone units | 0.69 nM | 
CCCCCCCCCC[C@@H](O)[C@H]1CC[C@@H]([C@@H]2CC[C@H]([C@H](O)CCCCCCCCCC[C@@H](O)CC3=C[C@H](C)OC3=O)O2)O1 | 7.5 nM | 500 Zone units | 150 Zone units | 150 Zone units | 500 Zone units | 350 Zone units | 550 Zone units | 0 Zone units | 450 Zone units | 450 Zone units | 100 Zone units | 300 Zone units | 800 Zone units | 750 Zone units | 650 Zone units | 800 Zone units | 18 nM | 
CCCCCCCCCC[C@H](O)[C@H]1CC[C@H]([C@H]2CC[C@H]([C@@H](O)CCCCCCCCCC[C@@H](O)CC3=C[C@H](C)OC3=O)O2)O1 | 9 nM | 600 Zone units | 400 Zone units | 100 Zone units |  | 450 Zone units | 700 Zone units | 150 Zone units | 800 Zone units |  | 150 Zone units |  | 800 Zone units | 800 Zone units |  | 800 Zone units | 0.45 nM | 
CCCCCCCCCC[C@@H](O)[C@@H]1CC[C@@H]([C@@H]2CC[C@@H]([C@H](O)CCCCCCCCCC(O)CC3=CC(C)OC3=O)O2)O1 (stereo partly specified) [BULLATACIN] | 2.5 nM | 650 Zone units | 250 Zone units | 150 Zone units | 450 Zone units |  | 650 Zone units | 100 Zone units | 550 Zone units | 450 Zone units | 200 Zone units | 550 Zone units | 850 Zone units | 800 Zone units | 700 Zone units | 1000 Zone units | 1.4 nM | inhibition zone (IZ) [30]: 400 Zone units
CCCCCCCCCC[C@H](O)[C@H]1CC[C@@H]([C@@H]2CC[C@H]([C@H](O)CCCCCCCCCC[C@@H](O)CC3=C[C@H](C)OC3=O)O2)O1 [rolliniastatin-1] | 3 nM | 600 Zone units | 250 Zone units | 100 Zone units | 400 Zone units | 600 Zone units | 700 Zone units | 0 Zone units | 600 Zone units | 400 Zone units | 200 Zone units | 350 Zone units | 1000 Zone units | 800 Zone units | 750 Zone units | 900 Zone units | 0.22 nM | 
CCCCCCCCCC[C@@H](O)[C@H]1CC[C@@H]([C@H]2CC[C@H]([C@H](O)CCC[C@H](O)CCCCCCCC3=C[C@H](C)OC3=O)O2)O1 [TRILOBIN] |  | 450 Zone units | 200 Zone units | 100 Zone units | 500 Zone units | 350 Zone units | 600 Zone units | 100 Zone units | 850 Zone units | 400 Zone units | 200 Zone units | 350 Zone units | 800 Zone units | 800 Zone units | 550 Zone units | 950 Zone units |  | 
